ChEMBL document CHEMBL1240502, “Therapeutic effects of cantharidin analogues without bridging ether oxygen on human hepatocellular carcinoma cells” (Eur J Med Chem, 2010)
Calls of active or inactive are those of the source. The rule behind the calls is not given here.

How the values were obtained:
HepG2 [1] = test: Cytotoxicity against human HepG2 cells after 48 hrs by MTT assay; assay type: functional, cell-based; conditions: HepG2, 48 h
Summary of the method: (§1)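 Cells seeded in 24-well plates at 1 × 10⁵ cells/well, allowed 12 h, then exposed to test chemical or vehicle for 48 h, in triplicate. Medium replaced with MTT in PBS (pH 7.4) for 4 h at 37 °C; formazan dissolved in DMSO and read at 540 nm. Viability = (test − background)/(control − background) × 100.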

SK-HEP1 [2] = test: Cytotoxicity against human SKHEP1 cells after 48 hrs by MTT assay; assay type: functional, cell-based; conditions: SK-HEP1, 48 h; summary of the method: as §1
Hepatocyte [3] = test: Cytotoxicity against rat hepatocyte cells after 48 hrs by MTT assay; assay type: cell-based; summary of the method: as §1
[4] = Cytotoxicity against rat hepatocyte cells assessed as survival at 200 uM after 48 hrs by MTT assay; assay type: cell-based; conditions: rat hepatocytes, read-out: Activity; summary of the method: as §1
HepG2 [5] = test: Cytotoxicity against human HepG2 cells at 50 uM after 48 hrs by MTT assay; assay type: functional, cell-based; summary of the method: as §1
SK-HEP1 [6] = test: Cytotoxicity against human SKHEP1 cells at 50 uM after 48 hrs by MTT assay; assay type: functional, cell-based; summary of the method: as §1
Hepatocyte [7] = test: Cytotoxicity against rat hepatocyte cells at 50 uM after 48 hrs by MTT assay; assay type: cell-based; conditions: hepatocytes; summary of the method: as §1

SMILES	IC50 (HepG2 [1]) [µM]	IC50 (SK-HEP1 [2]) [µM]	IC50 (Hepatocyte [3]) [µM]	viability at 48 h, 200 µM [4] [%]	Activity (HepG2 [5])	Activity (SK-HEP1 [6])	Activity (Hepatocyte [7])
C[C@@]12C(=O)OC(=O)[C@]1(C)[C@H]1CC[C@@H]2O1 [CANTHARIDIN]	11	34	21				
Cc1ccc2c(c1)C(=O)N(c1nccs1)C2=O	> 200	> 200	> 200				
Cc1cnc(/N=C2\OC(=O)C3C2[C@@H]2C=C[C@H]3CC2)s1 (stereo partly drawn)	92	> 200	> 200	80	Active	Active	Non-toxic
O=C1c2ccccc2C(=O)N1c1nccs1	> 200	> 200	> 200				
O=C1OC(=O)[C@H]2[C@@H]1[C@H]1C=C[C@@H]2C1	62	151	> 200	80	Active	Active	Non-toxic
O=C1C2C(C(=O)N1c1nc3ccccc3s1)[C@H]1C=C[C@@H]2CC1 (stereo partly drawn)	> 200	> 200	> 200				
Cc1cnc(N2C(=O)c3ccccc3C2=O)s1	> 200	> 200	> 200				
Cc1cnc(N2C(=O)C3C(C2=O)[C@H]2C=C[C@@H]3CC2)s1 (stereo partly drawn)	> 200	> 200	> 200				
O=C1C2C(C(=O)N1c1nccs1)[C@H]1C=C[C@@H]2CC1 (stereo partly drawn)	> 200	> 200	> 200				
Cc1ccc2c(c1)C(=O)N(c1nc3ccccc3s1)C2=O	> 200	> 200	> 200				
O=C1OC(=O)C2C3CCC(O3)C12 (stereo not drawn) [DEMETHYL-CANTHARIDIN]	74	126	75				
O=C1OC(=O)c2cc(Oc3ccc4c(c3)C(=O)OC4=O)ccc21	121	199	> 200	80	Active	Active	Non-toxic
